Test results from ChEMBL document CHEMBL3627612, “Hirsutinolide Series Inhibit Stat3 Activity, Alter GCN1, MAP1B, Hsp105, G6PD, Vimentin, TrxR1, and Importin α-2 Expression, and Induce Antitumor Effects against Human Glioma” (J Med Chem, 2015).
The source made the active and inactive calls. The calls are words filed in the database; no cut-off is given here.

Tests used:
[1] = biological target: T1, Signal transducer and activator of transcription 1 (Mus musculus) (UniProt P42225); assay: Inhibition of Stat1 dimer DNA binding activity in EGF-stimulated mouse NIH3T3 nuclear extract expressing human EGFR assessed as residual activity at 5 uM preincubated for 30 mins followed by addition of radiolabeled probe hSIE for 30 mins by EMSA
T1 sequence (whole entry): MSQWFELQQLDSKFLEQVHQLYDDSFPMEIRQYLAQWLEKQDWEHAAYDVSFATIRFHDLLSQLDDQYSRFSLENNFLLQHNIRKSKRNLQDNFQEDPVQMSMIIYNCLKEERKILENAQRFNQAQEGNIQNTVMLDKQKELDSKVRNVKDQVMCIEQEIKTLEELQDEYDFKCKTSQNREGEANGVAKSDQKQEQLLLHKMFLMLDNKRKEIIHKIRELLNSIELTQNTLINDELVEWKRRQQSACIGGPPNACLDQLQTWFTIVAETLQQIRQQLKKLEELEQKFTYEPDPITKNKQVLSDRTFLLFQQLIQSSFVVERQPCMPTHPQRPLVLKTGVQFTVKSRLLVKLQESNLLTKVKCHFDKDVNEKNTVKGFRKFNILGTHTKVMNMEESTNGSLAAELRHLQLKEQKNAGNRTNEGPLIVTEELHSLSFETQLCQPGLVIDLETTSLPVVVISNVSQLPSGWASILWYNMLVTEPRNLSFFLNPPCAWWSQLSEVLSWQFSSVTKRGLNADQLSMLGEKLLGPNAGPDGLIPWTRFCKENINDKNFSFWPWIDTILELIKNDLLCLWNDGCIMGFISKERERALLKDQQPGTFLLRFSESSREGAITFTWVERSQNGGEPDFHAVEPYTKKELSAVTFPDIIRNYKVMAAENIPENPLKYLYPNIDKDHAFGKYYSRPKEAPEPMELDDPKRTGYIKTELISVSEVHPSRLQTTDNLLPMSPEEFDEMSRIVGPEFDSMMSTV

[2] = biological target: Signal transducer and activator of transcription 3 (Mus musculus) (UniProt P42227); assay: Inhibition of EGF-induced Stat3 phosphorylation in mouse NIH3T3 cells expressing human EGFR at 5 uM preincubated for 3 hrs followed by stimulation with 1 ug/ml EGF for 12 mins by immunoblot analysis; format: cell-based
Summary of the method: (§1)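 NIH3T3/hEGFR fibroblasts pretreated with or without 5 μM compound for 3 h, then stimulated with 1 μg/ml EGF for 12 min. Whole-cell lysates of equal total protein immunoblotted for phospho and total Stat3, Stat1, Stat5, Erk1/2. Controls were 0.025% DMSO-treated cells. Representative of 2–4 independent determinations.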

[3] = tested on: U-251; assay: Effect on SOCS3 expression in human U251MG cells at 5 uM after 0.5 to 24 hrs by immunoblot analysis; format: functional, cell-based
Summary of the method: (§2)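 U251MG cells treated with 5 μM compound for 0–24 h; whole-cell lysates of equal total protein immunoblotted. Controls were 0.025% DMSO-treated cells. Representative of 2–4 independent determinations.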

[4] = biological target: T2, Signal transducer and activator of transcription 3 (Homo sapiens, UniProt P40763); assay: Inhibition of orthovandate-induced Stat3 phosphorylation in human U251MG cells at 5 uM for 3 hrs by immunoblot analysis in presence of 10 to 300 uM orthovandate; format: cell-based; settings: U-251
Summary of the method: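 U251MG cells treated with 5 μM compound for 3 h without or with 10–300 μM Na3VO4. Whole-cell lysates of equal total protein immunoblotted for pStat3 and Stat3. Controls were 0.025% DMSO. Representative of 2–4 determinations.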

[5] = tested on: NIH3T3; assay: Inhibition of Stat5 dimer DNA binding activity in EGF-stimulated mouse NIH3T3 nuclear extract expressing human EGFR at 5 uM preincubated for 30 mins followed by addition of radiolabeled probe MGFe for 30 mins by EMSA; format: cell-free
[6] = tested on: NIH3T3; assay: Modulation of EGF-induced Stat5 phosphorylation in mouse NIH3T3 cells expressing human EGFR at 5 uM preincubated for 3 hrs followed by stimulation with 1 ug/ml EGF for 12 mins by immunoblot analysis; format: cell-based
Summary of the method: (§3)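 Whole-cell lysates of equal total protein from NIH3T3/hEGFR fibroblasts, pretreated with or without 5 μM compound (control 0.025% DMSO) for 3 h, then stimulated with 1 μg/ml EGF for 12 min. SDS-PAGE immunoblotting for pStat1/Stat1 and pStat5/Stat5 with β-actin or GAPDH loading controls. Representative of 2–4 independent determinations.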

[7] = Antiproliferative activity against human U373MG cells for 72 hrs by cyquant assay; format: functional, cell-based, U-373MG ATCC; settings: U373 MG
Summary of the method: (§4)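 CyQuant proliferation assay after 72 h compound exposure of cultured cells; relative viability normalized to DMSO-treated control; IC50 values derived. Glioma lines grown in RPMI or DMEM with 10% FBS and 1% nonessential amino acids.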

[8] = biological target: RAC-alpha serine/threonine-protein kinase (Homo sapiens) (UniProt P31749); assay: Modulation of Akt phosphorylation in human U251MG cells at 5 uM after 0.5 to 24 hrs by immunoblot analysis; format: cell-based; settings: U-251; summary of the method: as §2
[9] = Antiproliferative activity against human SF295 cells for 72 hrs by cyquant assay; format: functional, cell-based; settings: SF-295, 72 h; summary of the method: as §4
[10] = tested on: U-251; assay: Effect on PTP1B expression in human U251MG cells at 5 uM after 0.5 to 24 hrs by immunoblot analysis; format: functional, cell-based; summary of the method: as §2
[11] = biological target: Signal transducer and activator of transcription 3 (Mus musculus) (UniProt P42227); assay: Inhibition of Stat3 dimer DNA binding activity in mouse NIH3T3/vSrc nuclear extract at 5 uM preincubated for 30 mins followed by addition of radiolabeled probe hSIE for 30 mins by EMSA
[12] = biological target: Mitogen-activated protein kinase; ERK1/ERK2 (Homo sapiens) (UniProt P27361+P28482); assay: Modulation of Erk1/2 phosphorylation in human U251MG cells at 5 uM after 0.5 to 24 hrs by immunoblot analysis; format: cell-based; settings: U-251
Summary of the method: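 U251MG glioma cells (RPMI or DMEM, 10% FBS, 1% nonessential amino acids) treated with 5 μM compound for 0–24 h; 0.025% DMSO control. Whole-cell lysates of equal total protein immunoblotted for pErk1/2, Erk1/2, pJAK2 and JAK2 with β-actin or GAPDH loading controls. Representative of 2–4 independent determinations.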

[13] = tested on: MDA-MB-231; assay: Antiproliferative activity against human MDA-MB-231 cells for 72 hrs by cyquant assay; format: functional, cell-based; settings: MDA-MB-231, 72 h; summary of the method: as §4
[14] = biological target: T1, Signal transducer and activator of transcription 1 (Mus musculus); assay: Inhibition of Stat1 dimer DNA binding activity in EGF-stimulated mouse NIH3T3 nuclear extract expressing human EGFR at 5 uM preincubated for 30 mins followed by addition of radiolabeled probe hSIE for 30 mins by EMSA
[15] = tested on: SF-295; assay: Antiproliferative activity against human SF295 cells at 5 uM for 72 hrs by cyquant assay; format: functional, cell-based
[16] = biological target: Mitogen-activated protein kinase 1 and 3 (ERK2 and ERK1) (Mus musculus) (UniProt P63085+Q63844); assay: Modulation of EGF-induced Erk1/2 phosphorylation in mouse NIH3T3 cells expressing human EGFR at 5 uM preincubated for 3 hrs followed by stimulation with 1 ug/ml EGF for 12 mins by immunoblot analysis; format: cell-based; summary of the method: as §1
[17] = Antiproliferative activity against human U251MG cells for 72 hrs by cyquant assay; format: functional, cell-based; settings: U-251, 72 h; summary of the method: as §4
[18] = biological target: Signal transducer and activator of transcription 3 (Mus musculus) (UniProt P42227); assay: Inhibition of Stat3 dimer DNA binding activity in EGF-stimulated mouse NIH3T3 nuclear extract expressing human EGFR assessed as residual activity at 5 uM preincubated for 30 mins followed by addition of radiolabeled probe hSIE for 30 mins by EMSA
[19] = Cytotoxicity against mouse NIH/3T3 cells at 5uM after 72 hrs by cyquant cells; format: cell-based; settings: nih3t3, 72 h; summary of the method: as §4
[20] = tested on: U-251; assay: Antiproliferative activity against human U251MG cells at 5 uM for 72 hrs by cyquant assay; format: functional; summary of the method: as §4
[21] = Cytotoxicity against mouse NIH/3T3 cells after 72 hrs by cyquant cells; format: cell-based; settings: NIH3T3, 72 h; summary of the method: as §4
[22] = biological target: T3, Signal transducer and activator of transcription 1/ 3 (Mus musculus) (UniProt P42227+P42225); assay: Inhibition of Stat1:Stat3 dimer DNA binding activity in EGF-stimulated mouse NIH3T3 nuclear extract expressing human EGFR assessed as residual activity at 5 uM preincubated for 30 mins followed by addition of radiolabeled probe hSIE for 30 mins by EMSA; format: cell-free
[23] = tested on: MDA-MB-231; assay: Antiproliferative activity against human MDA-MB-231 cells at 5 uM for 72 hrs by cyquant assay; format: functional, cell-based
[24] = biological target: T2, Signal transducer and activator of transcription 3; assay: Inhibition of Stat3 activity in human U251MG cells assessed as phosphorylated Stat3 level at 5 uM by immunoblot analysis; format: cell-based; settings: U-251, TDE = time-dependent effect
[25] = biological target: T1, Signal transducer and activator of transcription 1 (Mus musculus); assay: Modulation of EGF-induced Stat1 phosphorylation in mouse NIH3T3 cells expressing human EGFR at 5 uM preincubated for 3 hrs followed by stimulation with 1 ug/ml EGF for 12 mins by immunoblot analysis; format: cell-based; summary of the method: as §3
[26] = biological target: T2, Signal transducer and activator of transcription 3; settings: U-251, 5 uM
[27] = biological target: Signal transducer and activator of transcription 3 (Mus musculus) (UniProt P42227); settings: NIH3T3, 5 uM
[28] = biological target: T3, Signal transducer and activator of transcription 1/ 3 (Mus musculus); settings: NIH3T3, 5 uM
[29] = biological target: T2, Signal transducer and activator of transcription 3; assay: Inhibition of Stat3 activity in human U251MG cells assessed as phosphorylated Stat3 level after 2 hrs by immunoblot analysis; format: cell-based; settings: U-251
Summary of the method: (§5)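 U251MG cells treated with 5 μM compound for 0–24 h, or with 0–5 μM for 2 h. Whole-cell lysates immunoblotted for pStat3, Stat3, GAPDH. Control was 0.025% DMSO-treated cells.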

[30] = tested on: MCF7; assay: Antiproliferative activity against human MCF7 cells for 72 hrs by cyquant assay; format: functional, cell-based; settings: MCF7, 72 h; summary of the method: as §4
[31] = biological target: T2, Signal transducer and activator of transcription 3; assay: Binding affinity to Stat3 (unknown origin) by NMR analysis
[32] = biological target: T2, Signal transducer and activator of transcription 3; assay: Inhibition of Stat3 activity in human U251MG cells assessed as phosphorylated Stat3 level at 5 uM after 0.5 to 24 hrs by immunoblot analysis; format: cell-based; settings: U-251; summary of the method: as §5

Chain of Signal transducer and activator of transcription 3 (Mus musculus) (P42227 whole entry): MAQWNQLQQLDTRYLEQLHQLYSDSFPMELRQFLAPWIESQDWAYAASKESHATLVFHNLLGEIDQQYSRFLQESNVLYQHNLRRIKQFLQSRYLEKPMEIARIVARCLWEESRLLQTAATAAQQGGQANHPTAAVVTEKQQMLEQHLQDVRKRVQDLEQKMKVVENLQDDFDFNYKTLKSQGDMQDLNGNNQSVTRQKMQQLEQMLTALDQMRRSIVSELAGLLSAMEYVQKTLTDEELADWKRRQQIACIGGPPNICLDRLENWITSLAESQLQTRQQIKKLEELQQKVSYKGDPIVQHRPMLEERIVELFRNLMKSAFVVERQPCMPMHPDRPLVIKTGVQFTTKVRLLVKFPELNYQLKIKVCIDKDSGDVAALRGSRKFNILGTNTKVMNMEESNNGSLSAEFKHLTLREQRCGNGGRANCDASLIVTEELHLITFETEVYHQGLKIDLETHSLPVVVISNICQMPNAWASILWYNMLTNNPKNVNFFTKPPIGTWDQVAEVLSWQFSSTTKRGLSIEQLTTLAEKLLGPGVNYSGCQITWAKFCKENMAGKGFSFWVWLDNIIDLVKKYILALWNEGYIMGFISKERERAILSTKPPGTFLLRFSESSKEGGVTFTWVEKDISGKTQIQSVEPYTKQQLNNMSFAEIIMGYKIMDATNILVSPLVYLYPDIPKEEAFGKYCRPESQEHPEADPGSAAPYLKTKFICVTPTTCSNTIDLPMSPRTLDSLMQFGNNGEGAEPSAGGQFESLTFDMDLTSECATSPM
T2 sequence (P40763 whole entry): as the sequence (P42227 whole entry) above, with D760E counted along it
Chain of Mitogen-activated protein kinase 1 and 3 (ERK2 and ERK1) (Mus musculus) (P63085 whole entry, looked up): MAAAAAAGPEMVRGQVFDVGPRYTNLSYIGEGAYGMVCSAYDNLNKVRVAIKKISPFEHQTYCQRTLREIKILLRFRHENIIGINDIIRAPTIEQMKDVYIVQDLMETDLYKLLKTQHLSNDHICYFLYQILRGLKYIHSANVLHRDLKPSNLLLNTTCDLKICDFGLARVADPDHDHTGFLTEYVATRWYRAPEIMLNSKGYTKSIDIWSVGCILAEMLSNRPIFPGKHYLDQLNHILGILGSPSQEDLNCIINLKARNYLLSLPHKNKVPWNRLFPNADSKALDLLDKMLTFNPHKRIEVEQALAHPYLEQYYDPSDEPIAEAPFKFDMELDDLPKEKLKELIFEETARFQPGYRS
Chain of Mitogen-activated protein kinase 1 and 3 (ERK2 and ERK1) (Mus musculus) (Q63844 whole entry, looked up): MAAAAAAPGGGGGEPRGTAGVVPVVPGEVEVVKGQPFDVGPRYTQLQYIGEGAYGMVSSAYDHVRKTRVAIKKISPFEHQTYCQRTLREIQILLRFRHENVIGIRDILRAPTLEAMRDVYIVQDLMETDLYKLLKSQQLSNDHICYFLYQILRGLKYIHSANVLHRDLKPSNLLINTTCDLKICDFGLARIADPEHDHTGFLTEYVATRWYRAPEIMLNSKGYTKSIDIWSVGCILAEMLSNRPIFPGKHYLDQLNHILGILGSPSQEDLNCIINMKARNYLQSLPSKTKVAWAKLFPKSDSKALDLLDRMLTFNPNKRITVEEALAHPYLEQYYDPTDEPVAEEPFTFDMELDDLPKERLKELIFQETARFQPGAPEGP
Chain of RAC-alpha serine/threonine-protein kinase (Homo sapiens) (P31749 whole entry): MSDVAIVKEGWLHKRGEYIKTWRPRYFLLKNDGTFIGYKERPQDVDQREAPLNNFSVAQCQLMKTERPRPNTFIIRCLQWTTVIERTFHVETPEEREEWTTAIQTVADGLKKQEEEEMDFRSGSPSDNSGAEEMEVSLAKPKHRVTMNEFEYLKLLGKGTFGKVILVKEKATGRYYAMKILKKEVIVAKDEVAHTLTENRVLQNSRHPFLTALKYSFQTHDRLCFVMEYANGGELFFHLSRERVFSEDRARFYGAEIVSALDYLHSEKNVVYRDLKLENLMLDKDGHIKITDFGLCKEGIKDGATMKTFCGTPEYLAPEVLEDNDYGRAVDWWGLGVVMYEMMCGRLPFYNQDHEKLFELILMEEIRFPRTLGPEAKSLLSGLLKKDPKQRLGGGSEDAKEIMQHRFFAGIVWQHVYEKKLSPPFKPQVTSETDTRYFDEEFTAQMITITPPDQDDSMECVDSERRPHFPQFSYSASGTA
Chain of Mitogen-activated protein kinase; ERK1/ERK2 (Homo sapiens) (P27361 whole entry, looked up): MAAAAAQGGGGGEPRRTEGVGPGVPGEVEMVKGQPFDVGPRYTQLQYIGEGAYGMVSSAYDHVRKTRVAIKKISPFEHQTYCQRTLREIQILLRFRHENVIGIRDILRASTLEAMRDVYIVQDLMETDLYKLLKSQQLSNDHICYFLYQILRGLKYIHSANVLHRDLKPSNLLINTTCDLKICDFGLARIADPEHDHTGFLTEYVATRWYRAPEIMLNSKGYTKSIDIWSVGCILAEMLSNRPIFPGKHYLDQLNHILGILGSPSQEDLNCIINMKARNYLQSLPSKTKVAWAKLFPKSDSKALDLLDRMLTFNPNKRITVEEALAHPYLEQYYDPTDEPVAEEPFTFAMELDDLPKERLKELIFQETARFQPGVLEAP
Chain of Mitogen-activated protein kinase; ERK1/ERK2 (Homo sapiens) (P28482 whole entry, looked up): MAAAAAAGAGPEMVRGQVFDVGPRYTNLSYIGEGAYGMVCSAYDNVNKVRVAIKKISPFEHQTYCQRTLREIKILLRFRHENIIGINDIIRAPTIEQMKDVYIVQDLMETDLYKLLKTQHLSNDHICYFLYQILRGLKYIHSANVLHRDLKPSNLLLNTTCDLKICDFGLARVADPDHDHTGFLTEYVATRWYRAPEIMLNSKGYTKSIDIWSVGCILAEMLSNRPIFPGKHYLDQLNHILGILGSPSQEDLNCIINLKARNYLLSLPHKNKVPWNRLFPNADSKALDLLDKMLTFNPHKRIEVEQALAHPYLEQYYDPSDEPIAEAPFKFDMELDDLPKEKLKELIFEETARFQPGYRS

inhibition [5]	inhibition [11]	IC50 [13]	inhibition [14]	inhibition [24]	Compound	IC50 [7]	IC50 [9]	inhibition [15]	IC50 [17]	Activity [19]	inhibition [20]	IC50 [21]	inhibition [23]	also measured
inactive	Active	7.4 µM	inactive	tde	C/C=C(/C)C(=O)O[C@H]1C[C@@H](C)[C@]2(O)CC[C@](C)(/C=C3/OC(=O)C(COC(C)=O)=C31)O2	10.4 µM	8.6 µM	Active	3.3 µM	Toxic	Active	11.8 µM	Active	Activity [1]: 60%; inhibition [2]: Active; Activity [3]: inactive; inhibition [4]: Active; inhibition [6]: inactive; Activity [8]: inactive; Activity [10]: inactive; Activity [12]: inactive; inhibition [16]: inactive; Activity [18]: 47%; Activity [22]: 61%; inhibition [25]: inactive
–	Active	–	Active	–	CC(C)=CCC/C(C)=C/C(=O)OCC1=C2/C(=C\[C@@]3(C)CC[C@](O)(O3)[C@H](C)C[C@@H]2O)OC1=O	–	–	–	1 µM	–	Active	> 5 µM	–	inhibition [26]: inactive; inhibition [27]: Active; inhibition [28]: Active; inhibition [29]: Dose-dependent effect
inactive	Active	5.2 µM	inactive	tde	C=C(C)C(=O)O[C@H]1C[C@@H](C)[C@]2(O)CC[C@](C)(/C=C3/OC(=O)C(COC(C)=O)=C31)O2	8.3 µM	9.1 µM	Active	2.6 µM	Toxic	Active	7.1 µM	Active	IC50 [30]: 7.7 µM; Activity [31]: Dose-dependent effect
–	Active	–	–	–	CCC(C)C(=O)OCC1=C2/C(=C\[C@@]3(C)CC[C@](O)(O3)[C@H](C)C[C@@H]2O)OC1=O (stereo partly specified)	–	–	–	–	–	–	–	–	inhibition [32]: Active
